Source: PMC4841444 (Lipids, 2015)

Experiments:
[1] = target: recombinant HIV-1-RT (Human immunodeficiency virus type 1 group M subtype B, UniProt P03366); assay: Reverse Transcriptase Colorimetric Assay; type: biochemical
[2] = Cytotoxicity against PBMC; type: cell-based; conditions: human, peripheral blood mononuclear cells (PBMC)
Procedure, shortened: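 PBMCs from healthy volunteers, grown in IL-2-supplemented medium, seeded at 20,000 cells/well and exposed to fatty acids at 5–500 µM final. Incubation 3 days at 37 °C in humidified 5% CO2. Viability read by MTT.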

[3] = system: HIV-1 RT; conditions: read-out: IC50 against HIV-1 RT; non-competitive inhibitor; cited from earlier work

| SMILES | IC50 [1] [µM] | IC50 at 3 days [2] [µM] | IC50 [3] [µM] | inhibition of the HIV-1 RT enzyme (in words) ([1]; recombinant HIV-1 RT, colorimetric assay) |
| --- | --- | --- | --- | --- |
| CCCCCCCCCCCCCCCCCCCC#CCCCC(=O)O [1a, 5-Pentacosynoic acid] | 24 ± 1 | > 500 | – | – |
| CCCCCCCCCCCCCCCC#CCCCCCCCC(=O)O [1b, 9-Pentacosynoic acid] | – | > 500 | – | – |
| CCCCCCCCCCCCCCCCCCCCCCC#CC(=O)O [2-Pentacosynoic acid] | 566 ± 1 | – | – | – |
| CCCCCCCCCCCCCCCCCCC/C=C\CCCC(=O)O [2a, (5Z)-5-Pentacosenoic acid] | 38 ± 1 | > 500 | – | – |
| CCCCCCCCCCCCCCC/C=C\CCCCCCCC(=O)O [2b, (9Z)-9-Pentacosenoic acid] | 54 ± 1 | > 500 | – | – |
| CCCCCCCCCCC#CCCCCC(=O)O [6-Heptadecynoic acid] | > 1000 | – | – | – |
| CCCCCCCCCCCCCC#CCCCCC(=O)O [6-Icosynoic acid] | > 1000 | – | – | – |
| CCCCCCCC/C=C\CCCCCCCCCCCCCC(=O)O [Nervonic acid, cis-15-tetracosenoic acid] | 12 ± 1 | > 500 | 4.8 | – |
| CCCCCCCCCCCCCCCC(=O)O [Palmitic acid] | > 1000 | – | – | – |
| CCCCCCCCCCCCCCCCCCCCCCCCC(=O)O [Pentacosanoic acid] | – | – | – | does not inhibit HIV-1 RT at all |
